Measured values taken from ChEMBL document CHEMBL1938301, “Cyclohexane 1,3-diones and their inhibition of mutant SOD1-dependent protein aggregation and toxicity in PC12 cells” (Bioorg Med Chem, 2012).
The source made the active and inactive calls.

Key:
[1] = Half life in Sprague-Dawley rat at 1 mg/kg, po; format: ADME, organism-based; parameters: dose 1 mg/kg, route oral; conditions: in vivo
PC-12 [2] = experiment: Cytoprotective activity against MG132-induced cytotoxicity in rat PC12 cells assessed as cell viability at 100 uM pre-treated for 24 hrs before MG132-induction measured after 48 hrs by Calcein-AM-based fluorimetry; format: functional
HeLa = experiment: Cytoprotective activity against MG132-induced cytotoxicity in human HeLa cells assessed as cell viability at 100 uM pre-treated for 24 hrs before MG132-induction measured after 48 hrs by Calcein-AM-based fluorimetry; format: functional
[3] = Cmax in Sprague-Dawley rat at 1 mg/kg, po; format: ADME, organism-based; parameters: dose 1 mg/kg, route oral; conditions: in vivo
[4] = Inhibition of SOD1 G93A mutant protein aggregation-mediated cytotoxicity in rat PC12 cells expressing yellow fluorescent protein assessed as increase in cell viability; format: cell-based; conditions: PC-12
hERG (KCNH2) = hERG (KCNH2) (Homo sapiens, UniProt Q12809); experiment: Inhibition of human ERG expressed in HEK293 cells at 10 uM; format: cell-based; conditions: HEK293 cells expressing hERG
SH-SY5Y = experiment: Cytoprotective activity against MG132-induced cytotoxicity in human SH-SY5Y cells assessed as cell viability at 100 uM pre-treated for 24 hrs before MG132-induction measured after 48 hrs by Calcein-AM-based fluorimetry; format: functional
[5] = Oral bioavailability in Sprague-Dawley rat at 1 mg/kg; format: ADME, organism-based; conditions: in vivo
[6] = Ratio of drug level in brain to plasma in mutant SOD1 G93A transgenic mouse at 50 mg/kg, ip after 4 hrs; format: ADME, organism-based; parameters: dose 50 mg/kg, route intraperitoneal; conditions: read-out: BPR
In short: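 Single i.p. bolus of 50 mg/kg in G93A SOD1 transgenic mice (18 animals). Blood and brain sampled at 0–24 h, snap-frozen in liquid nitrogen and stored at −80 °C. Brain and plasma concentrations were compared at 4 h, within the plasma plateau.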

[7] = AUClast in Sprague-Dawley rat at 1 mg/kg, iv; format: ADME, organism-based; parameters: time 0 - last, dose 1 mg/kg, route intravenous; conditions: plasma
[8] = Solubility of the compound in phosphate buffer saline after 1 hrs by spectrophotometry; format: physicochemical; conditions: phosphate buffered saline
In short: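 DMSO stocks at 100× final (threefold serial dilutions) diluted into PBS and held 1 h at room temperature. Precipitate checked visually and by absorbance at 450 nm. The solubility limit was taken as the highest concentration not cloudy and with absorbance not above background.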

[9] = Half life in Sprague-Dawley rat at 1 mg/kg, iv; format: ADME, organism-based; parameters: dose 1 mg/kg, route intravenous; conditions: in vivo
Caco-2 [10] = experiment: Apparent permeability from apical to basolateral side of human Caco2 cells at 50 uM after 2 hrs […]; format: ADME, cell-based; conditions: caco-2, 2 h
In short: (§1)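 Caco-2 monolayers on collagen-coated inserts, differentiated 3 weeks. The compound is dosed at 50 μM in HEPES/HBSS/glucose buffer, apical pH 6.5 and basolateral pH 7.4. For A→B, compound and 100 μM Lucifer yellow go apical. For B→A, compound goes basolateral with Lucifer yellow apical. Incubation is 2 h. Lucifer yellow fluorescence checks monolayer integrity (<1% transport). Papp = (dQ/dt)/(c0·A), in 10−6 cm/s.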

Rattus norvegicus [11] = experiment: Dose normalised AUC in Sprague-Dawley rat at 1 mg/kg, iv; format: ADME, organism-based; parameters: dose 1 mg/kg, route intravenous; conditions: in vivo
Cerebral cortex neuron = experiment: Cytoprotective activity against MG132-induced cytotoxicity in rat primary cortical neurons cells assessed as cell viability at 100 uM pre-treated for 24 hrs before MG132-induction measured after 48 hrs by Calcein-AM-based fluorimetry; format: functional
In short: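 Neurons from E18 rat cortex (Sprague-Dawley or Fischer 344), papain-dissociated, plated at 20,000 cells/well on poly-D-lysine, cultured 5 days in Neurobasal/B27 (~90% neurons). Six-point series from 100 μM top in roughly one-third steps, 24 h pre-incubation, then MG132 100 nM final. Viability read 48 h later by Calcein-AM (1 μM, 20 min, RT) fluorescence. Active if ≥5 SD above MG132 controls.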

PC-12 [12] = experiment: Inhibition of SOD1 G93A mutant protein aggregation-mediated cytotoxicity in rat PC12 cells expressing yellow fluorescent protein assessed as increase in cell viability relative to radicicol; format: cell-based; parameters: concentration or dose not given beside the values
In short: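 PC12 cells expressing G93A SOD1-YFP; MG132 proteasome inhibition induces cytotoxic mutant SOD1 aggregates. Cell survival measured as protection read-out; efficacy expressed relative to radicicol positive control.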

HEK293 = experiment: Cytoprotective activity against MG132-induced cytotoxicity in human HEK293 cells assessed as cell viability at 100 uM pre-treated for 24 hrs before MG132-induction measured after 48 hrs by Calcein-AM-based fluorimetry; format: functional
[13] = Toxicity in mouse administered as ip starting at 5 mg/kg and doubling the compound bid each day; format: organism-based; parameters: dose 5 mg/kg, route intraperitoneal; conditions: in vivo
In short: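 Maximum tolerated dose in mice by intraperitoneal injection. Dosing began at 5 mg/kg and was doubled b.i.d. each day, given once in the morning and once mid-afternoon.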

Liver = experiment: Half life in mouse liver microsomes at 5 uM by LC-MS/MS analysis; format: ADME, Microsome
In short: (§2)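 Incubation at 37 °C, in duplicate, with human or mouse liver microsomes (0.275 mg/mL protein) in 100 mM potassium phosphate pH 7.4 with 2 mM NADPH and 3 mM MgCl2. A minus-NADPH control was run. Samples were taken at 15 s and at 10, 20, 40 and 60 min, quenched in acidified acetonitrile with internal standard, and parent was quantified by LC-MS/MS. T1/2 = ln2/k from an exponential fit.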

[14] = Clearance in Sprague-Dawley rat at 1 mg/kg, iv; format: ADME, organism-based; parameters: dose 1 mg/kg, route intravenous; conditions: in vivo
[15] = Volume of distribution at steady state in Sprague-Dawley rat at 1 mg/kg, iv; format: ADME, organism-based; parameters: dose 1 mg/kg, route intravenous; conditions: in vivo, read-out: Vdss
in vivo = conditions: Sprague-Dawley, rat, po, 1 mg/kg
Liver microsomes = experiment: Half life in human liver microsomes at 5 uM by LC-MS/MS analysis; format: ADME, Microsome; in short: as §2
Rattus norvegicus [16] = experiment: Dose normalised AUC in Sprague-Dawley rat at 1 mg/kg, po; format: ADME, organism-based; parameters: dose 1 mg/kg, route oral; conditions: in vivo
[17] = AUClast in Sprague-Dawley rat at 1 mg/kg, po; format: ADME, organism-based; parameters: time 0 - last, dose 1 mg/kg, route oral; conditions: plasma
Caco-2 [18] = experiment: Apparent permeability from basolateral to apical side of human Caco2 cells at 50 uM after 2 hrs […]; format: ADME, cell-based; conditions: caco-2, 2 h; in short: as §1
Caco-2 [19] = experiment: Efflux ratio of permeability from basolateral to apical over apical to basolateral side in human Caco2 cells at 50 uM after 2 hrs […]; format: ADME, cell-based; conditions: caco-2, 2 h
In short: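 Caco-2 monolayers were grown for three weeks on collagen-coated inserts and fed every 2 days. The transport buffer was 10 mM HEPES with 1.98 g/L glucose in HBSS, pH 6.5 apical and pH 7.4 basolateral. Compound was added at 50 μM on the donor side, with 100 μM Lucifer yellow apically, for 2 h. Compound was quantified by LC-MS/MS; Lucifer yellow fluorescence checked monolayer integrity. Papp = (dQ/dt)/(c0·A); ratio taken as B→A over A→B.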

Plasma = experiment: Half life in mouse plasma at 5 uM by LC-MS/MS analysis; format: ADME, cell-free
In short: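 Mouse plasma incubation at 37 °C in duplicate alongside a PBS control, with warfarin and diltiazem as controls. Time points at 15 s and 10, 20, 40 and 60 min; samples precipitated with acetonitrile containing internal standard, then LC-MS/MS. Plasma/PBS response ratio gave % remaining, fitted first-order for half-life.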

hERG (KCNH2), sequence (Q12809 whole entry): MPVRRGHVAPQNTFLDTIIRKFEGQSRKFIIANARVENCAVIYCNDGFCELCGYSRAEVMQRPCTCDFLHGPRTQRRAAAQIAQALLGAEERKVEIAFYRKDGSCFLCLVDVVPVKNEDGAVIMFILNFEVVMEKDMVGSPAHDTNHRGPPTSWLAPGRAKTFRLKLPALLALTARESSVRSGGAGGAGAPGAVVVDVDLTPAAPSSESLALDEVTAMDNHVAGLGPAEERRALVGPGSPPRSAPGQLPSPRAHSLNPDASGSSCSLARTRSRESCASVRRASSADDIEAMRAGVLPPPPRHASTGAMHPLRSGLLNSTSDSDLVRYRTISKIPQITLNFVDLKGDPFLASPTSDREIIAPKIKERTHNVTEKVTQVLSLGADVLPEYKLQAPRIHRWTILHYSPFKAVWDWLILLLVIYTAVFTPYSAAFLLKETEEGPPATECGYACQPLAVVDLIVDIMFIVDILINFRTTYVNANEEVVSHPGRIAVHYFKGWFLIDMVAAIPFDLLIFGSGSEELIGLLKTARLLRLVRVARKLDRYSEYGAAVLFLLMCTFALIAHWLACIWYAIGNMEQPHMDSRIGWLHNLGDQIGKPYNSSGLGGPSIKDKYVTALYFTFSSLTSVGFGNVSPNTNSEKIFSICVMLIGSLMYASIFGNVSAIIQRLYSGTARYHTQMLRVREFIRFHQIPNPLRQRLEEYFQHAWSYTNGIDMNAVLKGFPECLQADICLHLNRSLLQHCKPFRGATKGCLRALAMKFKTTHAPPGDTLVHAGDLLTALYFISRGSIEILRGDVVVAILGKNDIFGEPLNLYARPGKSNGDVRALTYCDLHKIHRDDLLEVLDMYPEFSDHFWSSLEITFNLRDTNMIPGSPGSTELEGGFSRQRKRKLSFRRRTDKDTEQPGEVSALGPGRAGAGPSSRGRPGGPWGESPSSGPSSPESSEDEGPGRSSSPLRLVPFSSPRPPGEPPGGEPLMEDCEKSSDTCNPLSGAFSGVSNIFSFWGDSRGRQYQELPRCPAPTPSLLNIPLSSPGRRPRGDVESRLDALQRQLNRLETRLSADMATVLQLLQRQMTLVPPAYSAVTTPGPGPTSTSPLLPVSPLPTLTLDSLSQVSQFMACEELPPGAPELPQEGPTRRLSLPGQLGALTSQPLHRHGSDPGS

O=C1CC(=O)CC(c2cc(C(F)(F)F)cc(C(F)(F)F)c2)C1
half-life [1]: 3.2 h | Activity (PC-12 [2]): Active | Activity (HeLa): inactive | Cmax [3]: 468 ng/mL | EC50 [4]: 700 nM | inhibition at 10 µM (hERG (KCNH2)): 7.8% | Activity (SH-SY5Y): inactive | bioavailability [5]: 89% | Kp at 4 h [6]: 0.86 | AUC(0-t) [7]: 1980 ng·h/mL | solubility at 1 h [8]: ≥ 500 µM | half-life [9]: 3.7 h | Papp (Caco-2 [10]): 38 cm'-6/s | AUC/dose (Rattus norvegicus [11]): 1996 ng·h/mL | Activity (Cerebral cortex neuron): inactive | Efficacy (PC-12 [12]): 100% | Activity (HEK293): inactive | MTD [13]: 80 mg/kg | t1/2 (Liver): >= 180 min | clearance [14]: 8.4 mL/min/kg | Vd [15]: 1.5 L/kg | Tmax (in vivo): 0.5 h | t1/2 (Liver microsomes): >= 180 min | AUC/dose (Rattus norvegicus [16]): 1774 ng·h/mL | AUC(0-t) [17]: 1760 ng·h/mL | Papp (Caco-2 [18]): 5.7 cm'-6/s

CC(Oc1cc(C(F)(F)F)cc(C(F)(F)F)c1)C1CC(=O)CC(=O)C1 (racemic)
Ratio (Caco-2 [19]): 0.1 | EC50 [4]: 700 nM | Papp (Caco-2 [10]): 24.8 cm'-6/s | Efficacy (PC-12 [12]): 100% | t1/2 (Liver): 0.75 h | t1/2 (Liver microsomes): 1.18 h | t1/2 (Plasma): > 1 h | Papp (Caco-2 [18]): 3.1 cm'-6/s
